# According to ChEMBL document CHEMBL1136852, “Isolation and structure elucidation of parnafungins C and D, isoxazolidinone-containing antifungal natural products” (2009):
# Columns and labels:
# Assay type in all cases: functional
# Candida albicans [1] = test: Antifungal activity against Candida albicans MY2323 expressing single copy of CLP1 gene
# How it was run: (§1)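 Wild-type C. albicans was tested alongside two heterozygote strains, each carrying a single copy of CLP1 or YSH1, to compare mechanism of action. The read-out was MIC.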
# Nakaseomyces glabratus = test: Antifungal activity against Candida glabrata ATCC 90030
# How it was run: (§2)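 MIC was determined in Sabouraud dextrose medium.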
# Candida albicans [2] = test: Antifungal activity against Candida albicans MY2323; how it was run: as §1
# Pichia kudriavzevii = test: Antifungal activity against Candida krusei ATCC 6258; how it was run: as §2
# Candida albicans [3] = test: Antifungal activity against Candida albicans MY2323 expressing single copy of YSH1 gene; how it was run: as §1
# Candida tropicalis = test: Antifungal activity against Candida Candida tropicalis ATCC 750; how it was run: as §2
# Clavispora lusitaniae = test: Antifungal activity against Candida lusitaniae ATCC 34449; how it was run: as §2
# Candida parapsilosis = test: Antifungal activity against Candida parapsilosis 22019; details: Lodderomyces parapsilosis; how it was run: as §2
MIC (Candida albicans [1]) [µg/mL],MIC (Nakaseomyces glabratus) [µg/mL],MIC (Candida albicans [2]) [µg/mL],MIC (Pichia kudriavzevii) [µg/mL],MIC (Candida albicans [3]) [µg/mL],MIC (Candida tropicalis) [µg/mL],MIC (Clavispora lusitaniae) [µg/mL],MIC (Candida parapsilosis) [µg/mL],Structure (SMILES)
0.03,> 10,2,0.08,0.03,2.5,0.16,> 10,COC(=O)[C@]12Oc3cc4c(c(OC)c3C(=O)C1=C(O)CC[C@@H]2O)-c1cccc2c(=O)on(c12)C4 [PARNAFUNGIN A]
0.004,5,0.016,0.016,0.004,0.6,0.16,2.5,COC(=O)[C@]12Oc3cc4c(c(OC)c3C(=O)C1=C(O)[C@@H]1O[C@@H]1[C@@H]2O)-c1cccc2c(=O)on(c12)C4 [PARNAFUNGIN D]
